Assay results as given in the RNAGym collection of RNA variant scans (doi:10.1126/science.aae0568).
Variants at the floor of the assay were thinned out.

B1: tRNA (parent)
chain: GUUCCGUUGGCGUAAUGGUAACGCGUCUCCCUCCUAAGGAGAAGACUGCGGGUUCGAGUCCCGUACGGAACG

Variants of: B1
Assay: yeast fitness relative to wild type (ratio to wild type); higher = fitter; tRNA-Arg(CCU), competitive growth, 37 C, YPD
Method in brief: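 For this measurement, the tRNA-Arg(CCU) gene was varied by chemical synthesis at a 3% per-site mutation rate across 69 sites, and each variant was placed at the native genomic locus in Saccharomyces cerevisiae. The pooled strains went through a 24-hour competition in YPD at 37°C in six parallel replicates, with amplicons from start and end populations read by 100-nucleotide paired-end sequencing. Darwinian fitness relative to wild type followed from the change in each genotype's frequency. Genotypes needed ≥ 100 starting reads, and estimates < 0.5 were set to 0.5.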

Variant | yeast fitness
GUUCCGUUGGCGUAAUGGUAAAGCGUCUGCCUCCUAAGGAGAAGACUGCGGGUUCGAGUCCCGUACGGAACG [C22A C29G] | 0.55
GUUCCGUUGGCGUAAUGGUACCGCGUCUUCCUCCAAAGGAGAAGACUGCGGGUUCGAGUCGCGUACGGAACG [A21C C29U U35A C61G] | 0.707
GUUCCGUUGGCCUAAUGCUAACGCGUCUCCCUCCUAAGGAGAAGACUGCGGGUUCGAGUCCCGUAUGGAACG [G12C G18C C66U] | 0.528
GUUCCGUUGGCGUAAUCGCAACGCGUCUCCCUCCUAAGGAGAAGACUGCGGGUUCGAGACCCGUACGGAACG [G17C U19C U59A] | ≤ 0.5
GUUCCGUUGGCGUGAUGGUAACGAGUCUCCCUCGUAACGAGAAGACUGCGGGUUCGAGUCCCGUACGGAACG [A14G C24A C34G G38C] | ≤ 0.5
GUUCCGUUGGCGUAAUGGUAACGCGUCUCCCUCUUAAGGAGAAGACCGCGGGUUCGAGUCCCGUACGGAACG [C34U U47C] | 0.67
GUUCCAUUGGCGUAAUGGUAACGCGUCUCCCUCCUAAGGAGAAGACUGUGGGUUCGAGUCCCGUUCGGAACG [G6A C49U A65U] | 0.667
GUUCCGUUGGCGUAAUGGUAACGCGUCUUCGUACUAAGGAGAAGACUGCGGGUUCGAGUCCCGUACGGAACG [C29U C31G C33A] | 0.648
GUUCCGUUGCCGUAAUGGGAACGCGUCUCCCUCCUAAGGAGAAGACUGCGGGUUCGAGUCCCGUACGGAACG [G10C U19G] | 0.552
GUUCCGUUGGCGUAAUGGGAACGCGUCUCCCUCCUAAGGAGAUGACUGCGGGUUCGAGUCCCGUGCGAAACG [U19G A43U A65G G68A] | 0.512
GUUCCGUUGGCGUAAUGGUAACGCGUCUUCCUCCUAAGGCGAAGACUGCGGGUUCCAGUCGGGUACGCAACG [C29U A40C G56C C61G C62G G68C] | ≤ 0.5
GUUGCGUUGGCGUAUUGGUAACGCGUCUACCUCCUAAGGAGAAGACUACGGGUUCGAGUCCCGUUCGGAACG [C4G A15U C29A G48A A65U] | 0.53
GUUCCGUUGGCGUAAUGGUAACGCGUCUCCCUCCUAAGCAGAAGACUGCGGGUUCGAGUUCCGUACGGCACG [G39C C60U A69C] | 0.565
GUUUCGUUGGCAUAAUGGUGAUGCGUCUCCCUCUUAGGGAGAAGACUGCGGGUUCGAGUCCCGUACGGAACG [C4U G12A A20G C22U C34U A37G] | ≤ 0.5
GAUCGGUAGGCGUAAUGGUAACGCGUCUCCCUCCUAAGGAGAAAACUACCGGUUCGAGUCCCGUACGGAACG [U2A C5G U8A G44A G48A G50C] | ≤ 0.5
GUUCCGUUGGCGUAAUGGUAACGCGUCUCCCUCCUAAGGAGAAGACUGCGAGUUUGAAUCCCGUACGGAACG [G51A C55U G58A] | 0.606
GUUCGGUUGGCGUAAUGGUAACGCGUCUCCCUCCUAAGGUGAAGACUGCGGGUUCGAGUCCUGUACGGAACG [C5G A40U C62U] | ≤ 0.5
GUUCCGUUGGUGUAAUGGUAACGCGUCUCCCUCCUAAGCAAAAGACUGCGGGUUCGAGUCCCGUACGGAACG [C11U G39C G41A] | ≤ 0.5
GUUCCGUUGGCGAAAUGGUAACGCGUCUCCCUCCUAAGGAGAAGACUGCGGGUUCGAGUCCCGUACGGAUCG [U13A A70U] | 1.04

Variant | yeast fitness
GUUGCGUUGGCGUAAUAGUCACGCGUCUCCCUCCUAAGGAGAAGACUGCGGGUUCGAGUCUCGUACGGAACG [C4G G17A A20C C61U] | ≤ 0.5
GUUCCGUUGGUGUAUUGGUAACGCGUCUCCCUCCGAAGGAGAACACUGCGGGUUCGAGUCCCGUACGGGACG [C11U A15U U35G G44C A69G] | 0.774
GUUCGGUUGGCGUAAUGGUAACGCAUCUCCCUCGUAAGGAGUAGACUGCCGGUCCGAGUCCCGUACGGACCG [C5G G25A C34G A42U G50C U54C A70C] | ≤ 0.5
GUUCCGUUGGCAUAAUGGUCACGCGUCUCCCUCCUAAGGAGAAGACUGCGGGUUCGAGUCCGGUACGGAACG [G12A A20C C62G] | ≤ 0.5
GUUCCGUUGGCGUAAUGGAAACGCGUCUGCCUCCUAAGGAGCAGAAUGGGGGUUCGAGUCCCGUACGGAACG [U19A C29G A42C C46A C49G] | ≤ 0.5
GUUCCGUUGGCGUUAUGGUAACGCGUCUCUAUCCUAAGGAGAAGACUGCGGGUUCGAGUCCCCUACGGAACG [A14U C30U C31A G63C] | ≤ 0.5
GUUCCGUUGGCGUAAUGGUAACGCGUGUCCCUUCUAAGGGGAAGACUGUGGGUUCGAGUCCCGUACGGCACG [C27G C33U A40G C49U A69C] | 0.703
GUCCCGUUGGCGUAAUGGUAACGCGGCUCCCUCCUAAGGAGAAGACUGCGGGUUCGAGUCCCAUACGGAACG [U3C U26G G63A] | ≤ 0.5
GUUCCGUUGGCGUACUGGUAACGCGUCUCCCUCCUAAGGACAAGACUGCGGGUUCGAGGCCCGUACGGAGCG [A15C G41C U59G A70G] | ≤ 0.5
GUUCCGUUCGCGUAAUGGUAAUGCGUCUCCCUCCUAAGGAGAAGACUCCGCGUUCGAGUCCCGUACGGAACG [G9C C22U G48C G51C] | 0.595
GUUCCGUUGGCGUAAUGGUAACGCGCCUCCCCCCUAGGGAGAAGACUGGGGGUUCGAGUCCCGUACGGAACG [U26C U32C A37G C49G] | ≤ 0.5
GUUCUGUUGGCGUAAUGGUAACGCGUCUCCCUCCUAAGGAGAAGACUGCGGAUUCGAGUCCCGUUCGGAACG [C5U G52A A65U] | ≤ 0.5
GUUCCGUUGGCGUAAUGGUACCGUCGCUCCCUCCUAAGGAGAAGACUGCGGGUUCGAGACCCGUACGGACCG [A21C C24U G25C U26G U59A A70C] | ≤ 0.5
GUUUCGUUGGCGUAAUGAUAACGCGUCUCCCUCCUAAGGAGAAGACUGCGGGUUCGAGUCCCGUACGGUACG [C4U G18A A69U] | 0.743
GUUCCGUUGGCGUAAUGGUAACGCGUCUCCCUCCUUAGGAGAAGACUGCGGGUUCGAGUCUCGUUCGGAACG [A36U C61U A65U] | ≤ 0.5
GUUCCGUUCGCGUAAUGGUGACGCGCCUCCCUCCUAAGGAGAAGACUGCGGGUUCGAGUCCCGUACGGAACG [G9C A20G U26C] | ≤ 0.5
GUUCCGUUGGCGUAAUGGUAACGCGUCUCCCUCCUAAGGAGAAUCCUGCCGGUUCGAGUCCCGUACGGAACG [G44U A45C G50C] | ≤ 0.5
GUUCCGUUGGCGUCAUGGUAACGCGUCUCCCUCCUAAGGAGAAGACUGCGGGUUCAAGUCCCGUACGGAACG [A14C G56A] | 0.762
